Data reported in publication PMC3228362 (Biochemistry, 2011).
“And” between values parts separate entries of the source, which are not always exact repeats. Identical values can stand only once. Like-named read-outs stand apart in the source and are kept apart here. Marks after values point to notes of the source that are not given here.

Columns and labels:
T4 exo^- DNA polymerase [1] = assay: Nucleotide incorporation opposite template 2AP; assay type: biochemical, bacteriophage T4; details: for kpol / Kdincorp: long A+T-rich DNA 1, from data of ref 13
[2] = target: T1, RB69 exo^- DNA polymerase (D222A/D327A, wild type) (Escherichia phage RB69, UniProt Q38087, D222A/D327A); assay type: biochemical, bacteriophage RB69; details: opposite template 2AP; for Kd: read-out: Kdincorp, app
T1 sequence (Q38087 whole entry D222A/D327A): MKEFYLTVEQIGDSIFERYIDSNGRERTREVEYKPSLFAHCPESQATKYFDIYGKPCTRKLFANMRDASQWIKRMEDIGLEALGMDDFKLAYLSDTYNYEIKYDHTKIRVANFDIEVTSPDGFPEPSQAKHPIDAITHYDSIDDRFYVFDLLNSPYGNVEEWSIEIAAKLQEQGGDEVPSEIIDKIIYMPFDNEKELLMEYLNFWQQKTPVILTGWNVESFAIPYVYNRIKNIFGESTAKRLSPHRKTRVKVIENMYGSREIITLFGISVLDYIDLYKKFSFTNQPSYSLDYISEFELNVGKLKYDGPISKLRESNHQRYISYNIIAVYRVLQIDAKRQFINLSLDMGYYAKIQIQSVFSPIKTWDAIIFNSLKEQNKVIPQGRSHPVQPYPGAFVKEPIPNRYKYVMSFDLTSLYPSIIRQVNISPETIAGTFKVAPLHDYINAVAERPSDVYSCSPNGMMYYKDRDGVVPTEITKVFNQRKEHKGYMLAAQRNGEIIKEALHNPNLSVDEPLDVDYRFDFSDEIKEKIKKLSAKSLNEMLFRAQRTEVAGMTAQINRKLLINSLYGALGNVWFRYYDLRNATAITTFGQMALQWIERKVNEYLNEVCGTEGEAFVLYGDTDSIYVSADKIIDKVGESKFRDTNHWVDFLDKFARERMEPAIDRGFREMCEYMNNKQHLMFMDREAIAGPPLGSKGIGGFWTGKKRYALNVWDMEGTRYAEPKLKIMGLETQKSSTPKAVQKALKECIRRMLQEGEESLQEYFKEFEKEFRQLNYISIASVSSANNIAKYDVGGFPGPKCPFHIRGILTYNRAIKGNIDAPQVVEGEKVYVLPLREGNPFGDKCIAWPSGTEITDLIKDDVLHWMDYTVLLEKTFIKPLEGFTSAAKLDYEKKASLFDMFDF
Outline: (§1)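 Single-turnover rapid chemical quench at 22 °C in 66 mM Tris-HCl pH 7.5. Final concentrations were 100 nM 5′-32P-labeled DNA, 1 μM polymerase, 10 mM MgCl2 and varying dNTP. Reactions were quenched with 0.5 M EDTA. Products were resolved on 20% acrylamide/8 M urea gels and quantified by phosphorimaging. Data were fit to a single exponential.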

T4 exo^- DNA polymerase [3] = details: opposite template 2AP, long A+T-rich DNA 1, cited from earlier work
[4] = target: T2, RB69 Y567A exo^- DNA polymerase (Escherichia phage RB69, UniProt Q38087, D222A/D327A/Y567A); assay type: biochemical, bacteriophage RB69
T2 sequence (Q38087 whole entry D222A/D327A/Y567A): as the sequence (Q38087 whole entry D222A/D327A) above, with Y567A counted along it
Outline: as §1

[5] = target: T2, RB69 Y567A exo^- DNA polymerase; assay: Nucleotide binding opposite template 2AP; set-up: species or system bacteriophage RB69; details: for Kd: opposite template 2AP
Outline: (§2)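 Chain-terminated (dideoxy) 2AP-labeled primer-template DNA at 200 nM with a 2 to 2.5-fold excess of polymerase, in 25 mM HEPES pH 7.6, 50 mM NaCl, 1 mM DTT and 10 mM MgCl2. Nucleotide was added incrementally. Excitation was at 315 nm and emission was scanned from 330 to 450 nm with 2 nm band-pass, at 20 °C. Kd was taken from the fluorescence quench curves.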

T4 exo^- DNA polymerase [6] = assay: Nucleotide binding opposite template 2AP; set-up: species or system bacteriophage T4; details: for Kd: opposite template 2AP
T4 exo^- DNA polymerase [7] = details: cited from earlier work
[8] = target: T1, RB69 exo^- DNA polymerase (D222A/D327A, wild type); assay: Nucleotide binding opposite template 2AP; set-up: species or system bacteriophage RB69; details: for Kd: read-out: Kdbind, opposite template 2AP
Outline: as §2

DNA polymerase α = details: cited from earlier work
[9] = A+T- and G+C-rich DNAs (Table 1)
[10] = opposite template 2AP, long A+T-rich DNA 1
[11] = opposite template 2AP, long G+C-rich DNA 2
[12] = opposite template 2AP, short A+T-rich DNA 3
[13] = opposite template 2AP, short G+C-rich DNA 4
[14] = read-out: Kdincorp, app, opposite template 2AP, long A+T-rich DNA 1
[15] = read-out: Kdincorp, app, opposite template 2AP, short A+T-rich DNA 3
[16] = read-out: Kdincorp, app, opposite template 2AP, short G+C-rich DNA 4
[17] = read-out: Kd (Table 3), DNA 1, conditions as Table 1
[18] = read-out: Kdbind, long A+T-rich DNA 1
[19] = read-out: Kdbind, long G+C-rich DNA 2

Nc1ccn([C@H]2C[C@H](O)[C@@H](COP(=O)(O)O)O2)c(=O)n1 [dCMP]
kpol / Kdincorp (T4 exo^- DNA polymerase [1]): <0.0008 µM⁻¹ s⁻¹
kpol (overall nucleotide incorporation rate) ([2]; short A+T-rich DNA 3): slow ^c
kpol / Kdincorp ([2]; short A+T-rich DNA 3): <1000 to 3000 M⁻¹ s⁻¹
kpol (overall nucleotide incorporation rate) ([2]; short G+C-rich DNA 4): slow ^c
kpol / Kdincorp ([2]; short G+C-rich DNA 4): <1000 to 3000 M⁻¹ s⁻¹
kpol (overall nucleotide incorporation rate) (T4 exo^- DNA polymerase [3]): 2.3 ± 0.1 s^−1 ^a
kpol [4, 9]: ~ 6 s^−1
kpol, fold lower than for incorporation of dTMP [4, 9]: > 30 fold
kpol/Kd incorporation ratio (efficiency of misincorporation) ([4]; longer and shorter A+T-rich DNA substrates): 30000 to 40000 M⁻¹ s⁻¹
kpol/Kd incorporation ratio (efficiency of misincorporation) ([4]; longer and shorter G+C-rich DNA substrates): 3000 to 7000 M⁻¹ s⁻¹
kpol (overall nucleotide incorporation rate) [4, 10]: 6.4 ± 0.6 s⁻¹
kpol / Kdincorp [4, 10]: 40000 M⁻¹ s⁻¹
kpol (overall nucleotide incorporation rate) [4, 11]: ~6 s⁻¹
kpol / Kdincorp [4, 11]: ~3000 M⁻¹ s⁻¹
kpol (overall nucleotide incorporation rate) [4, 12]: 9.3 ± 0.7 s⁻¹
kpol / Kdincorp [4, 12]: 30000 M⁻¹ s⁻¹
kpol / Kdincorp [4, 13]: 7000 M⁻¹ s⁻¹
Kd ([4]; read-out: Kd,app for incorporation, shorter A+T- and G+C-rich DNAs (Table 2)): 300 to 360 µM
Kd [4, 14]: ~170 µM and 170 µM
Kd [4, 15]: 298 ± 65 µM
Kd [4, 16]: 361 ± 52 µM

O=c1ccn([C@H]2C[C@H](O)[C@@H](COP(=O)(O)OP(=O)(O)OP(=O)(O)O)O2)c(=O)[nH]1 [dUTP]
Kd [5, 17]: 21 ± 1 µM
Kd (T4 exo^- DNA polymerase [6]; [17]): 74.1 ± 2 µM

Cc1cc(C2CC(O)C(COP(=O)(O)OP(=O)(O)OP(=O)(O)O)O2)c(F)cc1F (centres unmarked) [dFTP, difluorotoluene deoxynucleoside triphosphate]
quench of 2AP fluorescence (T4 exo^- DNA polymerase [7]; at concentrations <150 μM, T4 DNA pol binary complexes): does not quench 2AP fluorescence
Ki (T4 exo^- DNA polymerase [7]; read-out: Ki (competitive inhibitor of dTTP-Mg^2+-induced quenching), T4 DNA pol binary complexes): ~68 µM

Cc1cn([C@H]2C[C@H](O)[C@@H](COP(=O)(O)OP(=O)(O)OP(=O)(O)O)O2)c(=O)[nH]c1=O [dTTP]
kpol (rate of nucleotide binding) (T4 exo^- DNA polymerase [7]; long A+T-rich DNA 1, rapid = within dead time of stopped flow instrument): rapid ^a
Kd (T4 exo^- DNA polymerase [7]; read-out: Kdbind, opposite template 2AP, long A+T-rich DNA 1): ~35 µM and 35 µM
Kd ([8]; long A+T-rich DNA 1): 31.1 ± 0.9 µM
Kd ([8]; long G+C-rich DNA 2): 30 ± 0.4 µM
Kd [5, 18]: 9.2 ± 0.8 µM
Kd [5, 19]: 15.1 ± 1.4 µM
kpol (rate of nucleotide binding) (T4 exo^- DNA polymerase [6]; long G+C-rich DNA 2): rapid
Kd (T4 exo^- DNA polymerase [6]; [19]): 28.7 ± 0.6 µM

O=c1ccn([C@@H]2O[C@H](COP(=O)(O)OP(=O)(O)OP(=O)(O)O)[C@@H](O)[C@H]2O)c(=O)[nH]1 [rUTP]
Kd [5, 17]: 522 ± 55 µM
Kd (T4 exo^- DNA polymerase [6]; [17]): > 3000 µM

Nc1ccn([C@H]2C[C@H](O)[C@@H](COP(=O)(O)OP(=O)(O)OP(=O)(O)O)O2)c(=O)n1 [dCTP]
inhibition of dTTP binding (T4 exo^- DNA polymerase [7]): not an inhibitor of dTTP binding
Kd (T4 exo^- DNA polymerase [7]; read-out: Kd for binding opposite template 2AP): ≥ 3000 µM
discrimination against binding compared to dTTP, factor ([8]; 30 μM compared to 3 mM): ≥ 100
Kd for binding, fold higher than Kd for dTTP binding ([5]; A+T-rich DNA substrate (DNA 1)): < 3 fold
Kd for binding, fold higher than Kd for dTTP binding ([5]; G+C-rich DNA (DNA 2)): > 20 fold
Kd [5, 18]: 24.8 ± 2.1 µM
Kd [5, 19]: ~317 µM and 317 µM
Kd ([5]; read-out: Kdbind, short A+T-rich DNA 3): ~53 µM and 53 µM
Kd ([5]; read-out: Kdbind, short G+C-rich DNA 4): ~373 µM and 373 µM
discrimination against binding compared to dTTP, factor (T4 exo^- DNA polymerase [6]; 30 μM compared to 3 mM): ≥ 100

Cc1cn([C@H]2C[C@H](O)[C@@H](COP(=O)(O)O)O2)c(=O)[nH]c1=O [dTMP]
incorporation opposite template 2AP favored over incorporation of dCMP (DNA polymerase α): 20- to 25 fold
dTMP/dCMP (ratio of kpol / Kdincorp) (T4 exo^- DNA polymerase [1]; long A+T-rich DNA 1): >560
kpol / Kdincorp (T4 exo^- DNA polymerase [1]): 0.45 ^f μM^−1 s^−1
dTMP/dCMP (ratio of kpol / Kdincorp) ([2]; short A+T-rich DNA 3): >1000
kpol (overall nucleotide incorporation rate) ([2]; short A+T-rich DNA 3): 379 ± 28 s⁻¹
kpol / Kdincorp ([2]; short A+T-rich DNA 3): 3.3e+06 M⁻¹ s⁻¹
dTMP/dCMP (ratio of kpol / Kdincorp) ([2]; short G+C-rich DNA 4): >1000
kpol (overall nucleotide incorporation rate) ([2]; short G+C-rich DNA 4): 201 ± 16 s⁻¹
kpol / Kdincorp ([2]; short G+C-rich DNA 4): 1e+06 M⁻¹ s⁻¹
Kd ([2]; short A+T-rich DNA 3): 114 ± 26 µM
Kd ([2]; short G+C-rich DNA 4): 200 ± 45 µM
kpol (overall nucleotide incorporation rate) (T4 exo^- DNA polymerase [3]): 165 ± 3 s^−1 ^a
Kd (T4 exo^- DNA polymerase [3]; read-out: Kdincorp, app): 367 ± 36 µM
kpol [4, 9]: ~ 200 s^−1
preference for dTMP over dCMP incorporation ([4]; longer DNA substrates (Table 1)): ~ 300 fold and > 300 fold
dTMP/dCMP (ratio of kpol / Kdincorp) [4, 10]: 375
kpol (overall nucleotide incorporation rate) [4, 10]: 240 ± 11 s⁻¹
kpol / Kdincorp [4, 10]: 1.5e+07 M⁻¹ s⁻¹
dTMP/dCMP (ratio of kpol / Kdincorp) [4, 11]: 333
kpol (overall nucleotide incorporation rate) [4, 11]: 190 ± 11 s⁻¹
kpol / Kdincorp [4, 11]: 1e+06 M⁻¹ s⁻¹
dTMP/dCMP (ratio of kpol / Kdincorp) [4, 12]: 143
kpol (overall nucleotide incorporation rate) [4, 12]: 289 ± 9 s⁻¹
kpol / Kdincorp [4, 12]: 4.3e+06 M⁻¹ s⁻¹
dTMP/dCMP (ratio of kpol / Kdincorp) [4, 13]: 129
kpol (overall nucleotide incorporation rate) [4, 13]: 233 ± 27 s⁻¹
kpol / Kdincorp [4, 13]: 900000 M⁻¹ s⁻¹
Kd [4, 14]: ~16 µM and 16 µM
Kd ([4]; read-out: Kdincorp, app, opposite template 2AP, long G+C-rich DNA 2): 180 ± 75 µM
Kd [4, 15]: 67.3 ± 8 µM
Kd [4, 16]: 263 ± 78 µM
preference for dTMP over dCMP incorporation ([4]; shorter DNAs (Table 2)): ~ 100 fold and > 100 fold
